≈ marks a conversion by molar mass, not a printed value.
What was measured:
[1] = tested on: S. aureus ATCC 25923; assay: Agar well diffusion test; assay type: cell-based; conditions: AWDT; for Zone of inhibition, inhibition scale: S. aureus ATCC 25923; for Zone of inhibition: S. aureus ATCC 25923, average of triplicate
Outline: (§1)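 Agar well diffusion. Test compounds were placed in wells on agar inoculated with the reference strain or isolate. After incubation, inhibition zone diameters were measured in mm with a caliper. Runs were in triplicate and the zone averaged. Scale: 0 = no inhibition; 0–6 mm (−); 7–11 mm (+); 12–14 mm (++); 15–17 mm (+++).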

[2] = tested on: E. coli O157 ATCC 700728; assay: Agar well diffusion test; assay type: cell-based; conditions: AWDT; for Zone of inhibition: E. coli O157 ATCC 700728, average of triplicate; for Zone of inhibition, inhibition scale: E. coli O157 ATCC 700728
Outline: as §1

[3] = tested on: C. albicans ATCC 10231; assay: Agar well diffusion test; assay type: cell-based; conditions: AWDT; for Zone of inhibition, inhibition scale: C. albicans ATCC 10231; for Zone of inhibition: C. albicans ATCC 10231, average of triplicate
[4] = tested on: A. flavus isolate; assay: Agar well diffusion test; assay type: cell-based; conditions: AWDT; for Zone of inhibition: average of triplicate
Outline: as §1

[5] = tested on: C. albicans ATCC 10231; assay: Minimum inhibitory concentration, C. albicans; assay type: cell-based; conditions: Candida albicans, ATCC10231, read-out: MIC (mg mL^−1)
Outline: (§2)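 MIC was determined by a previously reported method for compounds selected from the well-diffusion screen and is expressed in mg mL−1. […] For C. albicans, 100 μL of negative cells went onto potato dextrose agar at 25 °C/72 h.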

[6] = tested on: MCF7 cells; assay: Neutral red uptake cytotoxicity assay, MCF7; assay type: cell-based, human; conditions: for IC50: Homo sapiens, MCF7, 48 h, read-out: IC50 (μM) MCF7; for (SI) MCF7, selectivity index: SI = IC50 MDCK cell/IC50 MCF7 cell
Outline: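 Neutral red uptake. Log-phase cells were grown in DMEM with 10% FBS at 37 °C, 5% CO2, at 10^4 cells/well. They were exposed 48 h to 12.5, 25, 50 and 100 μM test compound (DMSO final <0.2%), then given neutral red medium for 2 h and washed with DPBS. Dye was extracted with 1% acetic acid/50% ethanol and read at 450/630 nm. IC50 came from log concentration versus intensity, three runs averaged. SI = MDCK IC50 / MCF7 IC50.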

[7] = tested on: IL6; assay: qRT-PCR gene expression in MCF7 cells: IL6; assay type: cell-based, human; conditions: compound at IC50, 48 h, relative to β-Actin, vs control
Outline: (§3)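 MCF7 cells (3 × 10^4 per well) were treated 48 h with test compound. Total RNA was column-extracted and reverse-transcribed to first-strand cDNA. SYBR Green qPCR ran 95 °C 10 min, then 40 cycles of 95 °C 15 s, 60 °C 30 s, 72 °C 30 s. Expression was normalised to β-Actin by 2−ΔΔCT relative to untreated control. Data are mean ± SEM; Student's t-test, P < 0.05.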

[8] = tested on: JAK2; assay: qRT-PCR gene expression in MCF7 cells: JAK2; assay type: cell-based, human; conditions: compound at IC50, 48 h, relative to β-Actin, vs control
Outline: as §3

[9] = tested on: STAT3; assay: qRT-PCR gene expression in MCF7 cells: STAT3; assay type: cell-based, human; conditions: compound at IC50, 48 h, relative to β-Actin, vs control
Outline: as §3

[10] = tested on: BCL2; assay: qRT-PCR gene expression in MCF7 cells: BCL2; assay type: cell-based, human; conditions: compound at IC50, 48 h, relative to β-Actin, vs control
Outline: as §3

[11] = tested on: c-MYC; assay: qRT-PCR gene expression in MCF7 cells: c-MYC; assay type: cell-based, human; conditions: compound at IC50, 48 h, relative to β-Actin, vs control
Outline: as §3

[12] = biological target: STAT3 (Homo sapiens, UniProt P40763); assay: STAT3 tyrosine phosphorylation inhibition; assay type: biochemical; conditions: for IC50: STAT3 phosphorylation IC50 (μM) (mean ± SD), ELISA, eight dilutions 100-0.03 μM
STAT3 (Homo sapiens, UniProt P40763), sequence (P40763 whole entry): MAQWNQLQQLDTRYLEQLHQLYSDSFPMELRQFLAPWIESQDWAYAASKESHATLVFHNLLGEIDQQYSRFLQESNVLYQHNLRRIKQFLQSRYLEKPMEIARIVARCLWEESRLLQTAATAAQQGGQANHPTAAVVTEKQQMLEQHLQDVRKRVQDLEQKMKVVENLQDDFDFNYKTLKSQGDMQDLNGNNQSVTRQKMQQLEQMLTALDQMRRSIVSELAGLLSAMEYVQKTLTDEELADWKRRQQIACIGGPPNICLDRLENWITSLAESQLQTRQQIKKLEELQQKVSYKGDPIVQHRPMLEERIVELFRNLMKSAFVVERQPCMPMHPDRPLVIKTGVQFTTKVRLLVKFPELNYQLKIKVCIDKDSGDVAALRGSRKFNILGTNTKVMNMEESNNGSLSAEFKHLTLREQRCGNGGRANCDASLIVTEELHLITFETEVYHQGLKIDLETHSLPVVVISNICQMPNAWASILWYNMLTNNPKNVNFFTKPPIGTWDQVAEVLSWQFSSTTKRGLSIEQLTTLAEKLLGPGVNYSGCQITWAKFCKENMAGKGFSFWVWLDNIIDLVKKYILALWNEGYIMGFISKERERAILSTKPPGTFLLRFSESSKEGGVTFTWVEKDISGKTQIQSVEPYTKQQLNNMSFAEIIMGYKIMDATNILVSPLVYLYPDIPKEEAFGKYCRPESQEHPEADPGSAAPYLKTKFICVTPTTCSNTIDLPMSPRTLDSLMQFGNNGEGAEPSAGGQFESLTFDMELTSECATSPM

[13] = tested on: BAX; assay: qRT-PCR gene expression in MCF7 cells: BAX; assay type: cell-based, human; conditions: compound at IC50, 48 h, relative to β-Actin, vs control
Outline: as §3

[14] = tested on: Cyclin D1; assay: qRT-PCR gene expression in MCF7 cells: Cyclin D1; assay type: cell-based, human; conditions: compound at IC50, 48 h, relative to β-Actin, vs control
Outline: as §3

[15] = tested on: E. coli O157 ATCC 700728; assay: Minimum inhibitory concentration, E. coli; assay type: cell-based; conditions: Escherichia coli, ATCC700728, read-out: MIC (mg mL^−1)
Outline: as §2

[16] = biological target: T1, E. coli DNA gyrase (Escherichia coli, UniProt P0AES6); assay: E. coli DNA gyrase supercoiling assay; assay type: biochemical
Outline: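 Commercial kit assay of E. coli DNA gyrase supercoiling. Relaxed plasmid DNA is the substrate, and relaxed and supercoiled forms are separated by agarose gel electrophoresis. Test compounds were dissolved in DMSO and added at different concentrations to derive IC50.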

[17] = biological target: T1, E. coli DNA gyrase; assay: E. coli DNA gyrase ATPase assay; assay type: biochemical
[18] = biological target: T2, E. coli topoisomerase IV (Escherichia coli, UniProt P20083); assay: E. coli topoisomerase IV cleavage assay; assay type: biochemical
T2 sequence (P20083 whole entry): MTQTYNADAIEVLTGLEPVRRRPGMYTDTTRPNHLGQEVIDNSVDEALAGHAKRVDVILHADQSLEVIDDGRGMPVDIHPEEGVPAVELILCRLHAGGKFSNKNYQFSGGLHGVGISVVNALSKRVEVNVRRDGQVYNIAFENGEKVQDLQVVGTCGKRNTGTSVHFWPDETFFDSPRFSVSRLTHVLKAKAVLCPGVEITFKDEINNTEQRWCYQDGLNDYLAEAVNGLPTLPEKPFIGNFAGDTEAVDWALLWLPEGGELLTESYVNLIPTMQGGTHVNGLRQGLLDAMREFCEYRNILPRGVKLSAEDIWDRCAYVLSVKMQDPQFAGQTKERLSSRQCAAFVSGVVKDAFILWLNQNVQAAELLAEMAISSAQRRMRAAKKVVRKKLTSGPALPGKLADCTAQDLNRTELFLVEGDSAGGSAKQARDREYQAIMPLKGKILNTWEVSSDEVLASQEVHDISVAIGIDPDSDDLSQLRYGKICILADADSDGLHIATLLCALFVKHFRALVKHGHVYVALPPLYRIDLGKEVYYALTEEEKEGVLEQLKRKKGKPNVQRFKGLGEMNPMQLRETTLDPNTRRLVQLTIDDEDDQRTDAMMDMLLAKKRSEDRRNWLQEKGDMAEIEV
T2 sequence (P0AFI2 whole entry partner): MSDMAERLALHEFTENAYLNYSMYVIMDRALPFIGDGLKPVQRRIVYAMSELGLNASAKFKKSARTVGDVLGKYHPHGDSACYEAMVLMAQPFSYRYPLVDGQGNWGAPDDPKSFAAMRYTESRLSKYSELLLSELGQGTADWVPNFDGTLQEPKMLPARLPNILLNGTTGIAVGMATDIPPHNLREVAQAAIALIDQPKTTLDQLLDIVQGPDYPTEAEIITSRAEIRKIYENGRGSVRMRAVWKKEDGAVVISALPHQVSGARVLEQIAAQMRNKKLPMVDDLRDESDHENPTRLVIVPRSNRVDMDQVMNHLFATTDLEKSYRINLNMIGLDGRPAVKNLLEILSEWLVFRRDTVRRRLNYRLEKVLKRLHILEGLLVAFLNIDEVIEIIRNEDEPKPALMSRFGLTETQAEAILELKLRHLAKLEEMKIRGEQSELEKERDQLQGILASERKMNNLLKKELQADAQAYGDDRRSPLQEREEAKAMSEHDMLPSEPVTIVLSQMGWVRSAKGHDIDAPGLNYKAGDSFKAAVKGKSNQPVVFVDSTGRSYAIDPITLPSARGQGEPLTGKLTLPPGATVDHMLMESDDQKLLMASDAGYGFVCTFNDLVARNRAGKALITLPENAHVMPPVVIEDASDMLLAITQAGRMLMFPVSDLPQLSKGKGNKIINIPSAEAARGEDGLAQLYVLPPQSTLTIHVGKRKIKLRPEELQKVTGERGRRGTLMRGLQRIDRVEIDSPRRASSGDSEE

[19] = biological target: T2, E. coli topoisomerase IV; assay: E. coli topoisomerase IV ATPase assay; assay type: biochemical

| Structure (SMILES) | Zone of inhibition, inhibition scale [1] | Zone of inhibition [1] | Zone of inhibition [2] | Zone of inhibition, inhibition scale [3] | Zone of inhibition [3] | Zone of inhibition, inhibition scale [4] | Zone of inhibition [4] | MIC [5] | IC50 [6] | (SI) MCF7, selectivity index [6] | IL6 gene expression level [7] | JAK2 gene expression level [8] | STAT3 gene expression level [9] | BCL2 gene expression level [10] | c-MYC gene expression level [11] | also measured |
| --- | --- | --- | --- | --- | --- | --- | --- | --- | --- | --- | --- | --- | --- | --- | --- | --- |
| CC(=O)c1ccc2cc(S(=O)(=O)Nc3cccc(Cl)c3)ccc2c1 [Compound 5d, 6-Acetyl-N-(3-chlorophenyl)naphthalene-2-sulfonamide] | − (0–6 mm (−)) | 0 mm | 10 mm | + (7–11 mm (+)) | 15 mm | − (0–6 mm (−)) | 0 mm | 10000 µg/mL (≈ 27.8 mM) | – | – | – | – | – | – | – | – |
| CC(=O)c1ccc2cc(S(=O)(=O)Nc3ccccc3)ccc2c1 [Compound 5a, 6-Acetyl-N-phenylnaphthalene-2-sulfonamide] | − (0–6 mm (−)) | 0 mm | – | ++ (12–14 mm (++)) | 12 mm | − (0–6 mm (−)) | 0 mm | – | 42.1 µM | 2.15 | significantly decreased | significantly decreased | significantly decreased | significantly decreased | significantly decreased | IC50 [12]: 7.87 ± 0.74 µM |
| CC(=O)c1ccc2cc(S(=O)(=O)NCc3ccccc3)ccc2c1 [Compound 5h, 6-Acetyl-N-benzylnaphthalene-2-sulfonamide] | ++ (12–14 mm (++)) | 14 mm | 10 mm | + (7–11 mm (+)) | 7 mm | + (7–11 mm (+)) | 10 mm | – | – | – | – | – | – | – | – | – |
| CC(=O)c1ccc2cc(S(=O)(=O)Nc3ccccn3)ccc2c1 [Compound 5i, 6-Acetyl-N-(pyridin-2-yl)naphthalene-2-sulfonamide] | − (0–6 mm (−)) | 0 mm | 11 mm | + (7–11 mm (+)) | 14 mm | − (0–6 mm (−)) | 0 mm | 40000 µg/mL (≈ 123 mM) | 41.6 µM | 2.13 | significant decrease | significant decrease | significant decrease | significant decrease | significant decrease | BAX gene expression level [13]: significant increase; Cyclin D1 gene expression level [14]: significant decrease; IC50 [12]: 8.58 ± 0.9 µM |
| CC(=O)c1ccc2cc(S(=O)(=O)Nc3ccccc3C)ccc2c1 [Compound 5f, 6-Acetyl-N-(o-tolyl)naphthalene-2-sulfonamide] | − (0–6 mm (−)) | 0 mm | 11 mm | + (7–11 mm (+)) | 12 mm | − (0–6 mm (−)) | 0 mm | – | – | – | – | – | – | – | – | – |
| COc1cccc2c1C(=O)c1c(O)c3c(c(O)c1C2=O)C[C@@](O)(C(=O)CO)C[C@@H]3O[C@H]1C[C@H](N)[C@H](O)[C@H](C)O1 [Doxorubicin, reference compound] | – | – | – | – | – | – | – | – | 22.8 µM | 3.07 | significantly decreasing | significantly decreasing | significantly decreasing | significantly decreasing | significantly decreasing | BAX gene expression level [13]: significantly raised; Cyclin D1 gene expression level [14]: significantly decreasing |
| CC(=O)c1ccc2cc(S(=O)(=O)Nc3cccnc3)ccc2c1 [Compound 5j, 6-Acetyl-N-(pyridin-3-yl)naphthalene-2-sulfonamide] | − (0–6 mm (−)) | 0 mm | 16 mm | +++ (15–17 mm (+++)) | 16 mm | + (7–11 mm (+)) | 7 mm | 10000 µg/mL (≈ 30.6 mM) | – | – | – | – | – | – | – | MIC [15]: 20000 µg/mL (≈ 61.3 mM) |
| CC(=O)c1ccc2cc(S(=O)(=O)Nc3ccc(F)cc3)ccc2c1 [Compound 5b, 6-Acetyl-N-(4-fluorophenyl)naphthalene-2-sulfonamide] | − (0–6 mm (−)) | 0 mm | 15 mm | +++ (15–17 mm (+++)) | 15 mm | − (0–6 mm (−)) | 0 mm | 10000 µg/mL (≈ 29.1 mM) | 40.1 µM | 2.33 | significant decrease | significant decrease | significant decrease | significant decrease | significant decrease | BAX gene expression level [13]: significant increase; Cyclin D1 gene expression level [14]: significant decrease; MIC [15]: 10000 µg/mL (≈ 29.1 mM); IC50 [12]: 3.59 ± 0.7 µM; Potency as STAT3 inhibitor relative to lead compound I ([12]; higher potency than compound I): approximately 2 fold; IC50 [16]: 20.6 µM; IC50 [17]: 3.58 µM; IC50 [18]: 15.4 µM; Potency relative to norfloxacin, topoisomerase IV cleavage assay ([18]; E. coli, more potent than norfloxacin): 1.5 fold; IC50 [19]: 3.49 µM |
| CCn1cc(C(=O)O)c(=O)c2cc(F)c(N3CCNCC3)cc21 [Nor, norfloxacin, reference compound] | – | – | – | – | – | – | – | – | – | – | – | – | – | – | – | IC50 [16]: 11.1 µM; IC50 [18]: 25.8 µM |
| CC(=O)c1ccc2cc(S(=O)(=O)Nc3ccccc3Cl)ccc2c1 [Compound 5c, 6-Acetyl-N-(2-chlorophenyl)naphthalene-2-sulfonamide] | − (0–6 mm (−)) | 0 mm | 12 mm | +++ (15–17 mm (+++)) | 16 mm | − (0–6 mm (−)) | 0 mm | 20000 µg/mL (≈ 55.6 mM) | – | – | – | – | – | – | – | Zone of inhibition, inhibition scale [2]: ++ (12–14 mm (++)) |
| COc1ccc(NS(=O)(=O)c2ccc3cc(C(C)=O)ccc3c2)cc1 [Compound 5g, 6-Acetyl-N-(4-methoxyphenyl)naphthalene-2-sulfonamide] | − (0–6 mm (−)) | 0 mm | 12 mm | + (7–11 mm (+)) | 10 mm | − (0–6 mm (−)) | 0 mm | – | – | – | – | – | – | – | – | Zone of inhibition, inhibition scale [2]: ++ (12–14 mm (++)) |
